OX1R antag-1: antagonists of human orexin 1 receptor (OX1R). OX1R-expressing cells, FRET antagonist read-out. 330,000 tested, 1.8% active. Orexin/Hypocretin receptor type 1 (Homo sapiens), O43613. inhibition, % at 6.6 µM; in the data active = inhibition mostly above about 38%, no sharp cut-off; inactive = mostly below about 40%;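 note: 0% = agonist challenge alone and 100% = reference antagonist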
TAAR1 antag: human TAAR1 antagonists, primary screen, Fluo-8 calcium fluorescence, CHO RD-HGA16 cells; Trace amine-associated receptor 1 (Homo sapiens), Q96RJ0; antagonist; inhibition, % at 3 µM; 360,000 tested, 1.5% active;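 active = inhibition above a per-plate cutoff, the mean inhibition of test compounds on that plate plus 3 SD, cut at about 49% in these data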;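 note: 0% = DMSO plus EC80 beta-PEA response and 100% = DMSO alone without agonist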
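Material: CHO RD-HGA16 cells bearing hTAAR1; compound dosing: one-point dosing, 3 µM nominal final; schedule: dye loading 75 min at 37 °C, then 30 min room temperature; measured by: calcium fluorescence with Fluo-8; control set: vehicle and agonist controls; replication: n of 1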
GPR7 antag: GPR7 receptor antagonists, primary screen, cell-based, fluorescence, single concentration | Neuropeptides B/W receptor type 1 (Homo sapiens), P48145 | GPR7-expressing cells, fluorescence antagonist assay | inhibition, % at 4.4 µM | 290,000 tested, 1.1% active | AID 1861, 2009; in the data active = inhibition above about 16%, passing the limit was not always enough;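 note: cells stimulated with the agonist NPW; 0% = agonist with vehicle and 100% = vehicle without agonist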
Target sequence (P48145 whole entry, looked up): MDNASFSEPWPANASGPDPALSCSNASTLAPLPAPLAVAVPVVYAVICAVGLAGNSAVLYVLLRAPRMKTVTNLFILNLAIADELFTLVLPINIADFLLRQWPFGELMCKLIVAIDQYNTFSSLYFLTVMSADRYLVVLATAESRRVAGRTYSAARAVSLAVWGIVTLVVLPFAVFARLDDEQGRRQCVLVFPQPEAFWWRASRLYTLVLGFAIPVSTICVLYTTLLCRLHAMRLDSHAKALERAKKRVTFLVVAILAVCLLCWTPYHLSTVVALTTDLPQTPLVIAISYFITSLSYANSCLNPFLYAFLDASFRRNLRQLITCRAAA
TAAR1 ag: human TAAR1 agonists, primary screen, Fluo-8 calcium fluorescence, CHO RD-HGA16 cells; 360,000 tested, 0.99% active; AID 624467, 2012; vehicle wells 0%, saturating PEA agonist 100%; Trace amine-associated receptor 1 (Homo sapiens), Q96RJ0; activation, % at 3 µM;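 active = activation above the mean activation of all test compounds in the run plus 3 SD, cut at about 38% in these data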
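Repeats: no replicates (n 1) | Material: CHO-derived RD-HGA16 cells with stable Gα16 and human TAAR1 | Technique: Kinetic Fluo-8 calcium fluorescence | Schedule: 17-24 h seeding, 75 min 37 °C dye, 30 min RT | Evaluation: % activation from peak over basal fluorescence ratio, DMSO-to-PEA scaled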
CHO parental Ca: ATP-evoked calcium signal inhibitors, parental CHO, primary screen, counter-screen for OX1R antagonist project, cell-based, fluorescence, Fluo-8 calcium dye; parental CHO-K1, ATP-induced calcium, Fluo-8 fluorescence; inhibition, % at 5.6 µM; 330,000 tested, 0.63% active; AID 463079, 2010;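 active = inhibition above that plate's mean sample inhibition plus 3 SD, cut at about 26% in these data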;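 note: 0% = ATP-challenged DMSO wells and 100% = DMSO wells without ATP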
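Material – parental CHO cells · Reagent – ATP stimulus · Compound – single nominal dose of 5.6 µM per compound · Detection – Fluo-8 fluorescence · Read-out basis – percent inhibition of calcium signal · Controls – ATP-challenged DMSO wells low, unchallenged DMSO wells high · Repeats – no replicates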
OX1R antag-2: OX1R (HCRTR1) antagonists, primary screen, fluorescence, CHO/OX1R cells, Fluo-8 calcium, orexin A; inhibition, % at 5 µM; Fluo-8 calcium fluorescence; Orexin/Hypocretin receptor type 1 (Homo sapiens), O43613; 330,000 tested, 0.43% active; AID 434989, 2010;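 active = inhibition above its plate's threshold, mean inhibition of all tested compounds on the plate plus 3 SD, cut at about 37% in these data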;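 note: 0% = orexin A challenge wells and 100% = SB-334867-A antagonist wells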
Starred values were filed as active, the others as inactive; / = no result shown. An excerpt weighted towards active compounds, which were near 4.6% of everything screened.

SMILES	OX1R antag-1	TAAR1 antag	GPR7 antag	TAAR1 ag	CHO parental Ca	OX1R antag-2
COc1ccccc1C(=O)N/C(=C\c1cn(C)c2ccccc12)C(=O)N1CCCC1	50*	-23	-10	2	-14	8
Cc1ccc(-c2ccc(=O)n(Cc3ccc(F)cc3)n2)cc1	1	5	11	-3	3	-13
O=C(CN1C(=O)c2ccccc2C1=O)Nc1ccccc1C(=O)NC1CCCCC1	32	-2	-2	17	-16	-12
COc1ccc(N(CC(=O)NCCc2ccc(OC)c(OC)c2)S(=O)(=O)c2ccc(OC)c(OC)c2)cc1	23	19	-26	8	-31	-42
CC1CCC(C(C)C)C(OC(=O)Cn2c(-c3ccc(Cl)cc3)[n+](C)c3ccccc32)C1 (centres undefined)	9	-5	60*	2	25	4
N=c1oc2c3c4c(cc2cc1C(=O)Nc1ccccc1)CCCN4CCC3	95*	/	-4	/	62*	94*
COc1ccccc1-c1cc(NC=O)c2ncc(-c3ccc(F)cc3)n2c1	/	51*	/	52*	/	/
Cc1c(C(=O)N2CCN(Cc3ccccc3)CC2)oc2c1C(=O)CC(C)(C)C2	7	-7	-4	1	-21	-34
CNC(=O)c1ccc(NC(=O)Nc2ccccc2)cc1	14	10	2	40*	-4	-10
O=C(CN1C(=O)CCSc2ccccc21)NC1CCCCC1	10	1	-17	0	-8	-3
CC(C)N1CCc2c(sc(NC(=O)c3ccc([N+](=O)[O-])o3)c2C(N)=O)C1	93*	-12	1	-1	-11	-9
CC(C)(C)c1ccc(C(CC(=O)O)NC(=O)CCCc2ccccc2)cc1 (centres undefined)	27	-1	-7	0	-7	-4
Clc1cccc(Cl)c1/C=N\Nc1nccs1	21	-5	-6	5	-6	-26
CCOC(=O)N1CCC(NC(=O)c2cc3ccccn3n2)CC1	-5	-11	-13	1	-6	-18
O=C(Nc1ncc([N+](=O)[O-])s1)c1cccc([N+](=O)[O-])c1	39*	1	-8	14	13	-4
COc1ccc2c(c1)Cc1sc(NC(=O)c3ccco3)nc1-2	65*	-14	15	5	-18	-6
O=C(Cc1ccc(NC(=O)C2CCCN(C(=O)C3CCC3)C2)cc1)Nc1cccc(C(=O)N2CCCC2)c1 (centres undefined)	/	-20	/	2	/	/
COC(=O)c1ccc(NC(=S)NC(=O)c2c(-c3ccccc3)noc2C)cc1	24	0	-6	3	-10	-19
CN1CCN(c2ccccc2NC(=O)c2cccc([N+](=O)[O-])c2)CC1	27	0	-12	0	-13	-29
CCN(CC)CC(O)COc1ccccc1C(=O)CCc1ccccc1 (centres undefined)	-2	-1	3	2	-26	-21
COc1ccc(N2CCN(C(=O)NC(=O)c3ccc(Cl)cc3)CC2)cc1	18	-6	-14	0	-9	-5
COc1ccnc(Oc2ccc(F)cc2)c1C(=O)N/C=N/OCc1ccccc1	19	10	9	10	-15	3
COc1ccc(CN2C(=O)[C@H]3Cc4c([nH]c5ccccc45)C(C)(C)N3C2=O)cc1	12	56*	/	18	-7	-3
COC(=O)c1nn(-c2ccc(-c3ccccc3)cc2)cc1O	24	52*	2	3	2	16
O=C(Nc1ccc(Nc2ccccc2)cc1)c1ccc(Br)cc1	13	3	-15	5	6	-7
SMILES	OX1R antag-1	TAAR1 antag	GPR7 antag	TAAR1 ag	CHO parental Ca	OX1R antag-2
CN(C)C(=O)c1noc2cc([N+](=O)[O-])ccc12	52*	5	-3	5	2	-5
CCOc1cc(/C=C2\SC(=S)N(NS(=O)(=O)c3ccccc3)C2=O)ccc1O	29	20	-10	8	-1	-7
CCN(CC)CCSc1nc(O)c(-c2ccccc2)c(=O)n1-c1ccccc1	7	-19	-2	1	-1	-7
CCCCCCCC[n+]1cccc2c3ccccc3ccc21	20	1	67*	1	63*	36
Cc1cc(-c2csc(N)n2)c(C)n1CCC(C)C	15	-11	-6	2	-15	-14
COc1ccc(CCNC(=O)c2ccc(Cl)c(S(=O)(=O)N3CCCCCC3)c2)cc1	15	44	/	15	27*	46*
COc1cc(CC(=O)OCC(=O)Nc2sccc2C(N)=O)cc(OC)c1OC	29	63*	-4	21	6	12
COC(=O)c1c(C)[nH]c(C)c1C(=O)c1ccccc1Cc1ccccc1	47*	0	/	13	-12	-10
COc1ccc(S(=O)(=O)n2nc(OC(C)=O)cc2N)cc1	32	12	-11	10	12	-5
O=C(/C=C/c1ccc(Cl)c([N+](=O)[O-])c1)Nc1cccc(NC(=O)c2ccco2)c1	58*	69*	-11	17	7	8
Cc1ccc(SCC(=O)OCC(=O)N(C)CC(=O)Nc2ccc(F)cc2)cc1C	17	42	/	113*	-25	-26
CC(=O)Nc1ccc(S(=O)(=O)N2CCN=C2SCc2ccc([N+](=O)[O-])cc2)cc1	22	26	11	12	33*	9
COc1ccc(NC(=S)N(CCc2ccc(OC)c(OC)c2)Cc2ccccn2)cc1	20	-3	7	1	-19	-20
COc1ccc(Cl)cc1NC(=O)CSc1nnc(C2CC2)n1C	17	-14	-7	2	-8	-25
[O-][n+]1c2c(c3c4non(O)c4ccc31)CCCC2	54*	3	3	15	6	24
COc1ccc(NC(=O)c2ccc(-c3ccc(F)cc3)o2)cc1OC	/	35	/	12	/	/
COc1cc(-c2nnc(COC(=O)CSc3cc(C)c4ccccc4n3)o2)cc(OC)c1OC	70*	-5	-5	2	-18	10
CC1=C(C(=O)N2CCCCCC2)CC(CC(=O)NC(c2ccccc2)c2ccccc2)C(=O)N1CCC1=CCCCC1 (centres undefined)	/	4	/	1	/	/
CCN1/C(=C/C(C)=C/c2sc3ccccc3[n+]2CC)Sc2ccccc21	63*	32	2	17	87*	95*
Cc1cc(C(=O)CSc2nc3ccccc3o2)c(C)n1C1CC1	33	26	9	-1	6	41*
CC1CCCCN1CCNC(=O)C1CCCN(S(=O)(=O)c2cccc3nsnc23)C1 (centres undefined)	46*	-14	-11	0	-28	-21

From PubChem
